Four molecules from article PMC3502708 (Journal of molecular biology, 2012) can be followed below.

Assay [1] has as its system endogenous H3K14ac / histone H3 in HEK293 cells. Format: cell-based. Conditions: anti-Flag IP, anti-H3K14ac immunoblot. The gist of the method: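 HEK293 cells were seeded at 300,000 per 6 cm dish and lipofection-transfected with Flag-tagged MORF N-terminal constructs (aa 1–352, or aa 1–215 lacking PHD1/2). After about 48 h, cells were lysed in buffer with 150 mM KCl and immunoprecipitated on anti-Flag M2 agarose. Beads were washed extensively and eluted in 50 mM phosphoric acid. Blots were probed with anti-Flag, anti-H3K14ac and anti-H3. Where indicated, TSA (3 μM) was added to the medium 6 h before harvest.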
For orientation: Immunoblotting shows a protein as a band on a membrane.

Another assay has as its system HEK293 cells. The assay can be described thus: Live green fluorescence microscopy of GFP-MORF constructs. Format: cell-based. Conditions: 18 h post-transfection.

B1: N-MORF: entire N-terminal region of MORF (amino acids 1–352), Flag-tag fusion (protein)
chain: MVKLANPLYTEWILEAIQKIKKQKQRPSEERICHAVSTSHGLDKKTVSEQLELSVQDGSVLKVTNKGLASYKDPDNPGRFSSVKPGTFPKSAKGSRGSCNDLRNVDWNKLLRRAIEGLEEPNGSSLKNIEKYLRSQSDLTSTTNNPAFQQRLRLGAKRAVNNGRLLKDGPQYRVNYGSLDGKGAPQYPSAFPSSLPPVSLLPHEKDQPRADPIPICSFCLGTKESNREKKPEELLSCADCGSSGHPSCLKFCPELTTNVKALRWQCIECKTCSACRVQGRNADNMLFCDSCDRGFHMECCDPPLSRMPKGMWICQVCRPKKKGRKLLHEKAAQIKRRYAKPIGRPKNKLKQR
modifications: left off: Flag, end not stated, kept
Consider B1, for which, in assay [1], the “Co-immunoprecipitation of endogenous H3K14ac” value is listed as “co-immunoprecipitated endogenous H3K14ac”.

B2: GFP-N-MORF: GFP-tagged N-MORF (amino acids 1–352) (protein, UniProt Q8WYB5 1-352, looked up, fragment)
chain: MVKLANPLYTEWILEAIQKIKKQKQRPSEERICHAVSTSHGLDKKTVSEQLELSVQDGSVLKVTNKGLASYKDPDNPGRFSSVKPGTFPKSAKGSRGSCNDLRNVDWNKLLRRAIEGLEEPNGSSLKNIEKYLRSQSDLTSTTNNPAFQQRLRLGAKRAVNNGRLLKDGPQYRVNYGSLDGKGAPQYPSAFPSSLPPVSLLPHEKDQPRADPIPICSFCLGTKESNREKKPEELLSCADCGSSGHPSCLKFCPELTTNVKALRWQCIECKTCSACRVQGRNADNMLFCDSCDRGFHMECCDPPLSRMPKGMWICQVCRPKKKGRKLLHEKAAQIKRRYAKPIGRPKNKLKQR
modifications: GFP tag
On to B2, for which the “Subcellular localization of GFP-MORF construct” value in the assay on HEK293 cells was “clearly associated with chromatin forming nuclear speckles”.

B3: N-MORFΔPHD1/2: N-MORF (amino acids 1–215) in which the PHD1/2 fingers are deleted, Flag-tag fusion (protein)
chain: MVKLANPLYTEWILEAIQKIKKQKQRPSEERICHAVSTSHGLDKKTVSEQLELSVQDGSVLKVTNKGLASYKDPDNPGRFSSVKPGTFPKSAKGSRGSCNDLRNVDWNKLLRRAIEGLEEPNGSSLKNIEKYLRSQSDLTSTTNNPAFQQRLRLGAKRAVNNGRLLKDGPQYRVNYGSLDGKGAPQYPSAFPSSLPPVSLLPHEKDQPRADPIPI
modifications: left off: Flag, end not stated, kept
Turning to B3, the “Co-immunoprecipitation of endogenous H3K14ac” value in assay [1] was “unable to pull down acetylated histone H3”.

B4: GFP-N-MORFΔPHD1/2: GFP-tagged N-MORFΔPHD1/2 (amino acids 1–215) (protein, UniProt Q8WYB5 1-215, looked up, fragment)
chain: MVKLANPLYTEWILEAIQKIKKQKQRPSEERICHAVSTSHGLDKKTVSEQLELSVQDGSVLKVTNKGLASYKDPDNPGRFSSVKPGTFPKSAKGSRGSCNDLRNVDWNKLLRRAIEGLEEPNGSSLKNIEKYLRSQSDLTSTTNNPAFQQRLRLGAKRAVNNGRLLKDGPQYRVNYGSLDGKGAPQYPSAFPSSLPPVSLLPHEKDQPRADPIPI
modifications: GFP tag
As for B4, the “Subcellular localization of GFP-MORF construct” value in the assay with HEK293 cells is listed as “evenly dispersed in the nucleus”.
